In ChEMBL document CHEMBL1268859, “Diarylheptanoids from the Rhizomes of Curcuma kwangsiensis” (J Nat Prod, 2010):

System: RAW264.7
Assay: Antiinflammatory activity in mouse RAW264.7 cells assessed as inhibition of LPS-induced NO production by MTT assay
Assay type: functional, cell-based
Conditions: in the assay text read “Griess assay” for “MTT assay”
Outline: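 RAW 264.7 mouse macrophages in RPMI 1640 with 10% heat-inactivated FBS, penicillin and streptomycin, seeded 1 × 10⁵ cells/well, adhered 2 h at 37 °C, 5% CO₂. Stimulated with LPS 1 µg/mL for 24 h with or without test agents at various concentrations (DMSO, 0.2% v/v final). Supernatant nitrite read with Griess reagent against a nitrite standard line. MTT viability after 24 h.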

Oc1ccc(/C=C/CC[C@@H](O)CCc2ccc(O)cc2)cc1
IC50: 16.1 µM

Oc1ccc(/C=C/CC[C@H](O)CCc2ccc(O)c(O)c2)cc1
IC50: 42 µM

Oc1ccc(/C=C/CC[C@@H](O)CCc2ccc(O)c(O)c2)cc1
IC50: 20.6 µM

Oc1ccc(CCCC[C@H](O)CCc2ccc(O)c(O)c2)cc1
IC50: 5.83 µM

Oc1ccc(CCCC[C@@H](O)CCc2ccc(O)c(O)c2)cc1
IC50: 9.66 µM

Oc1ccc(CC[C@H](O)CC/C=C/c2ccccc2)cc1O
IC50: 7.34 µM

CC(=O)O[C@@H](CC/C=C/c1ccc(O)cc1)CCc1ccc(O)c(O)c1
IC50: 6.54 µM

CC(=O)O[C@H](CC/C=C/c1ccc(O)cc1)CCc1ccc(O)c(O)c1
IC50: 15.6 µM

CC(=O)O[C@@H](CCCCc1ccc(O)cc1)CCc1ccc(O)c(O)c1
IC50: 49.5 µM

CC(=O)O[C@H](CCCCc1ccc(O)cc1)CCc1ccc(O)c(O)c1
IC50: 28.5 µM

O=C(CC/C=C/c1ccc(O)cc1)CCc1ccc(O)cc1
IC50: 8.93 µM

O=C(CCCCc1ccc(O)cc1)CCc1ccc(O)cc1
IC50: 5.58 µM

COc1cc(CCC(=O)CCCCc2ccc(O)cc2)ccc1O
IC50: 10.6 µM

COc1cc(CCC(=O)/C=C/CCc2ccc(O)cc2)ccc1O
IC50: 2.69 µM

Oc1ccc(/C=C/CC[C@H](O)CCc2ccc(O)cc2)cc1
IC50: 9.83 µM

Oc1ccc(CC[C@@H](O)CC/C=C/c2ccccc2)cc1O
IC50: 3.86 µM

O=C(CC/C=C/c1ccccc1)CCc1ccc(O)cc1
IC50: 6.98 µM

O=C(/C=C/C=C/c1ccc(O)cc1)CCc1ccc(O)cc1
IC50: 4.79 µM

C[C@]12CCC(=O)C=C1CC[C@@H]1[C@@H]2[C@@H](O)C[C@@]2(C)[C@H]1CC[C@]2(O)C(=O)CO [HYDROCORTISONE]
IC50: 40.6 µM

COc1ccc2c(c1)c(CC(=O)O)c(C)n2C(=O)c1ccc(Cl)cc1 [INDOMETHACIN]
IC50: 13 µM
